In ChEMBL document CHEMBL2311261, “Biocatalytic synthesis, structural elucidation, antioxidant capacity and tyrosinase inhibition activity of long chain fatty acid acylated derivatives of phloridzin and isoquercitrin” (Bioorg Med Chem, 2013):

How the values were obtained:
[1] = tested on: Radical scavenging activity; experiment: Antioxidant activity assessed as DPPH radical scavenging activity; type: functional
In short: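 Test compounds at a series of concentrations in DMSO/chloroform/methanol (1:8:4), mixed 1:1 (v/v) with 0.2 mM DPPH and incubated 30 min at 25 °C. Absorbance read at 520 nm from 0 s and every 300 s until plateau. Run in triplicate.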

[2] = Antioxidant activity assessed as Trolox equivalents of 1 mmol/L solution by FRAP assay; type: functional
In short: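 FRAP reagent made daily from 300 mmol l⁻¹ acetate buffer (pH 3.6), 10 mmol l⁻¹ TPTZ and 20 mmol l⁻¹ FeCl3 (10:1:1). Trolox calibration 50–1000 μmol l⁻¹. Result given as Trolox equivalents of a 1 mmol l⁻¹ solution. Run in triplicate.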

[3] = Antioxidant activity assessed as Trolox equivalents of 0.001 mmol/L solution by ORAC assay; type: functional
[4] = Antioxidant activity assessed as Trolox equivalents of 0.01 mmol/L solution by ORAC assay; type: functional
[5] = tested on: tyrosinase (Agaricus bisporus); experiment: Inhibition of mushroom tyrosinase using L-DOPA substrate at 10 uM
[6] = tested on: tyrosinase (Agaricus bisporus); experiment: Inhibition of mushroom tyrosinase using L-DOPA substrate at 1000 uM
[7] = tested on: tyrosinase (Agaricus bisporus); experiment: Inhibition of mushroom tyrosinase using L-DOPA substrate at 100 uM

Compound	IC50 [1] [µM]	Activity [2] [µmol/L]	Activity [3] [µmol/L]	Activity [4] [µmol/L]	inhibition [5] [%]	inhibition [6] [%]	inhibition [7] [%]
O=c1c(O[C@@H]2O[C@H](CO)[C@@H](O)[C@H](O)[C@H]2O)c(-c2ccc(O)c(O)c2)oc2cc(O)cc(O)c12 [ISOQUERCETIN]	17.9	1500	473				
O=C(CCc1ccc(O)cc1)c1c(O)cc(O)cc1O[C@@H]1O[C@H](CO)[C@@H](O)[C@H](O)[C@H]1O [PHLORIZIN]	1490			120			
CCCCC/C=C\C/C=C\CCCCCCCC(=O)OC[C@H]1O[C@@H](Oc2c(-c3ccc(O)c(O)c3)oc3cc(O)cc(O)c3c2=O)[C@H](O)[C@@H](O)[C@@H]1O	60.4	340	491		32.1	80.6	73.3
CC/C=C\C/C=C\C/C=C\CCCCCCCC(=O)OC[C@H]1O[C@@H](Oc2c(-c3ccc(O)c(O)c3)oc3cc(O)cc(O)c3c2=O)[C@H](O)[C@@H](O)[C@@H]1O	97.9	614	490		55.8	85.5	78.8
CCCCCCCCCCCCCCCCCC(=O)OC[C@H]1O[C@@H](Oc2c(-c3ccc(O)c(O)c3)oc3cc(O)cc(O)c3c2=O)[C@H](O)[C@@H](O)[C@@H]1O	42	622	310				
CCCCCCCC/C=C\CCCCCCCC(=O)OC[C@H]1O[C@@H](Oc2c(-c3ccc(O)c(O)c3)oc3cc(O)cc(O)c3c2=O)[C@H](O)[C@@H](O)[C@@H]1O	38.2	536	265		38.9	62.4	47.5
